The series can be described thus: Toxicity liver stage against HepG2, at 10uM. It counts as cell-based. On the set-up: test concentration 10 uM, cell line HepG2-A16-CD81EGFP. As to conditions: human, HepG2-A16-CD81EGFP cells; read-out: INHIBITION
The gist of the method:
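Uninfected HepG2-A16-CD81EGFP cells, 3 × 10^3 per well, 1536-well, plated on prespotted compound at 10 μM final, parasite-free screening media added to match infected plates; puromycin 10 μM positive, DMSO 0.5% negative; run in parallel with 48 h PbLuc assay at 37 °C, 5% CO2; viability by CellTiter-Glo luminescence, normalized to controls.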
For `Cc1ncoc1C(=O)N1CCOC(Cc2ccccc2)C1` (stereo not given), the cytotoxicity at 10 µM was 2.23%. To `c1ccc(CNC[C@H]2COCc3nc4cccnc4n32)cc1` belongs -1.84%. Next, `CC(C)CCN1C(=O)C2(NC(=O)c3ccccc3O2)c2ccccc21` (stereo not given): 4.02%; `CN(C)CCCNC(=O)c1cc(-c2ccc3c(c2)CCO3)n[nH]1`: -12.8%; `Cc1cc(C)nc(NCCC(=O)Nc2ccc(Cn3cncn3)cc2)n1`: -2.82%. Next, `N#Cc1ccc(OC2CCN(C(=O)c3cncc(Br)c3)CC2)nc1`: 3.05%; `CCC(C)NC(=O)Cn1c(Nc2cc(C)cc(C)c2)nc(C)cc1=O` (stereo not given): 9.91%; `COCCNC(=O)c1cc2c(nc1O)CC(c1cccs1)CC2=O` (stereo not given): 11.9%. As for `Cc1cc(O)c(OCC(=O)Nc2nc3c(s2)CCCCC3)cn1`, the cytotoxicity at 10 µM was found to be 3.93%.

In the case of `Cn1ncc2c1NC(=O)CC2c1ccccc1Cl` (stereo not given), the cytotoxicity at 10 µM turned out to be 55.7%. Turning to `Cn1ccnc1-c1nc(N2CCCCC2)ncc1-c1ccccc1F`, the cytotoxicity at 10 µM came to 12.4%.

As for `Oc1nc(N2CCOCC2)nc2c1CCN(Cc1cccc(F)c1)CC2`, the cytotoxicity at 10 µM was -8.08%. To `NC(=O)C1(CCCc2ccccn2)CCCN(Cc2ccncc2)C1` (stereo not given) belongs -4.8%; to `Cc1cc(C)c2cc(CNCc3ccc(C)o3)c3nn(C)c(=O)n3c2c1`, -1.83%; to `COC(=O)CNC(=O)c1nc(-c2ccccc2OC)c2cnccn12`, 8.6%. For the compound `CC(C)NC(=O)N1CCCCC1c1nnc2n1CCNC2` (stereo not given), the cytotoxicity at 10 µM came to 14.3%.

In the case of `O=C(NCc1nnc2n1CCCCC2)N(CC1CCOC1)C1CC1` (stereo not given), the cytotoxicity at 10 µM turned out to be 5.63%.

Consider `O=C(c1cc(Br)c[nH]1)N1CCN(Cc2ccco2)CC1`, for which the cytotoxicity at 10 µM is -64.2%. To `CN(Cc1ccc(F)c(F)c1)C(=O)CCc1nc(-c2nnc[nH]2)no1` belongs -43.6%; to `Cc1cc(C)n(CCN2CCC(N(C)Cc3nnc(C)n3C)C2)n1` (stereo not given), 2.35%; to `CN(C)C1(CNC(=O)c2c(O)cc(Cl)cc2Cl)CCOCC1`, -9.46%. `CC(C)CCc1noc(C[S+]([O-])CC(=O)NCc2ccccc2)n1` (stereo not given): the cytotoxicity at 10 µM turned out to be 5.28%. Turning to `CCc1nc(NC(=O)Cc2csc(-c3nnc[nH]3)n2)sc1C`, the cytotoxicity at 10 µM was -45.1%.

On to `CC(C)c1nc(CN(C)S(=O)(=O)c2cccs2)cs1`, for which the cytotoxicity at 10 µM is -48.8%. For the compound `COc1ccc(CCCC(=O)N2CCCC(n3cncn3)C2)cc1` (stereo not given), the cytotoxicity at 10 µM is -6.96%. To `CCn1cc(CN2CCCN(C(=O)C3(C)CCOCC3)CC2)cn1` belongs -45.4%; to `CCOc1c(F)cccc1C(=O)N(c1cccnc1)C(C)C`, 1.52%. To `CNC(=O)NC(=O)CSC(C)c1ccccc1F` (stereo not given) belongs -14.4%; to `Cc1cc(C2CCCN2C(=O)NCc2cccnc2)on1` (stereo not given), 0.458%. To `O=C(NCC1CCCCC1)NC1CCCc2c1cnn2CCO` (stereo not given) belongs -2.92%; to `O=C(CN1C(=O)c2ccccc2CS1(=O)=O)c1ccc(Cl)cc1`, 4.17%. Consider `CC(=O)c1cccc(OCCCC(=O)N(C)Cc2cnc(C)s2)c1`, for which the cytotoxicity at 10 µM amounted to 14.2%. Next, `N#Cc1cccc(OCCN2CCCC2C(=O)N2CCSCC2)c1` (stereo not given): 9.06%; `CC(C)(C)OC(=O)N1CCCc2ccc(NCc3ccon3)cc21`: 10.9%; `Cc1ccc(C2CN(C(=O)c3c(C)cc(C)[nH]c3=O)CCO2)c(C)c1` (stereo not given): -19.8%.

Turning to `CS(=O)(=O)CCC(=O)N(Cc1c(F)cccc1F)C1CCCC1`, the cytotoxicity at 10 µM is -12.9%. Next, `CC(C)c1nc(S(=O)(=O)N(C)c2ccc(F)cc2)c[nH]1`: -0.131%; `CN(Cc1ccco1)C(=O)c1ccc(=O)n(C)c1`: -47.5%. To `Cn1ccnc1CN(CCCO)CC(F)(F)F` belongs 5.68%; to `CC(NC(=O)Nc1nccs1)c1cccnc1` (stereo not given), -8.81%. Next, `COc1cc2c(c(OC)c1OC)CCN(CCN1CCCCC1)CC2`: -15.7%; `COCCOCC(=O)Nc1ccnn1-c1ccc(Cl)cc1`: -11.6%; `O=C(Nc1ccc2c(c1)C(=O)NC2)c1ccc(S(=O)(=O)C(F)(F)F)cc1`: 36.9%. With `CN(C1CCN(c2ccccn2)CC1)S(=O)(=O)N1CCOCC1`, the cytotoxicity at 10 µM was -5.23%.

Consider `O=C(CN(Cc1ccccc1)CC1CCOCC1)NC(=O)NC1CC1`, for which the cytotoxicity at 10 µM was -6.49%. Next, `CN(C(=O)Cc1ccc(NC(=O)NC2CCC2)cc1)c1ccccc1`: -6.11%; `COc1cccc(NC(=O)N2CC[C@@H]3CN(C)S(=O)(=O)[C@@H]3CC2)c1`: 7.3%. Next, `CC(=O)NCc1nnn2c1CN(c1ncccn1)CCC2`: -107%; `CN(CCO)C[C@@H]1CN(C2CCN(c3ccccc3Cl)CC2)C[C@@H]1CO`: -9.22%; `Cc1nn(C)c2nc(N3CCC(C(O)c4ccccn4)CC3)sc12` (stereo not given): 22.2%. `CCc1nc(CCNS(=O)(=O)c2cccc(C(=O)N(C)CC)c2)cs1`: the cytotoxicity at 10 µM was -36.2%. For `COCCn1c(=O)n(Cc2cccc(F)c2F)c2cc(C(=O)O)ccc21`, the cytotoxicity at 10 µM stood at 9.15%. Next, `COc1nc2c(cc1C(=O)NCc1noc(-c3ccco3)n1)CCC2`: -6.04%; `CC(C)(C)c1nc(CN(Cc2cccnc2)C2CN3CCC2CC3)no1` (stereo not given): -4.09%. Next, `CN1CC2(CCCN(Cc3ccc(Oc4ccccc4)cc3)C2)OC1=O` (stereo not given): 15.8%. To `COc1ccc2[nH]c3c(c2c1)CN(c1cc(NCCO)nc(N)n1)CC3` belongs 8.75%; to `COc1ccccc1OC1(C(=O)O)CCN(c2ncnc(C)c2C)CC1`, -11.2%.

Regarding `CN1CCCN(c2cnn(Cc3ccncc3)c(=O)c2)CC1`, the cytotoxicity at 10 µM was 6.75%. To `CNc1nc(C(=O)N2C[C@@H]3CCN(C)[C@@H]3C2)cs1` belongs -10.8%. To `CC(=O)N1CCC(C(=O)N2CCOC(CC3CCCCC3)C2)CC1` (stereo not given) belongs -13.7%; to `COc1cc(C)ccc1S(=O)(=O)N[C@H]1CN(C(C)=O)C[C@@H]1C1CC1`, 5.71%; to `CCC(CC)NCC(C)Oc1cccnc1` (stereo not given), 8.26%. Next, `N#Cc1cccc(Oc2ccc(CN3CCCC3)cc2Cl)n1`: -16%. In the case of `Cc1ccc(CN2CCC3(CCCN(Cc4ccc(F)c(F)c4)C3)C2)o1` (stereo not given), the cytotoxicity at 10 µM was 9.39%. For the compound `Cc1cc(N2CCCC(N(C)C)C2)n2nccc2n1` (stereo not given), the cytotoxicity at 10 µM was -43.4%. To `COc1cccc(OCCc2nc3c(cc2C(N)=O)CCC3)c1` belongs 7.32%; to `COc1ccc(C(=O)N2C[C@@H](NC(=O)N(C)C)[C@H](C(C)C)C2)c(OC)n1`, 3.6%. To `CCN1CCC(CC(=O)N(C)CC(=O)c2ccc(O)cc2)CC1` belongs 1.73%; to `Cc1nccc(N[C@H]2CN(C(=O)CCN3CCCC3=O)C[C@@H]2C(C)C)n1`, -6.3%.

For `CCNC(=O)[C@@H]1C[C@H](N)CN1C1CCN(c2ccccc2OC)CC1`, the cytotoxicity at 10 µM was -43.9%. To `OC1(CNCCSCc2ccccc2)CCCNC1` (stereo not given) belongs 1.84%; to `CC(C)[C@H]1CN(C2Cc3ccccc3C2)C[C@@H]1NS(C)(=O)=O`, -16%. To `CN1CCN(Cc2ccc(-c3ccc(-c4ccn[nH]4)cc3)nc2)CC1` belongs 3.61%; to `Cc1cc(F)ccc1CN1CCCC(O)(CN2CCCC2)C1` (stereo not given), -5.19%; to `COc1ccc(C2(C(=O)N3CC(c4cccnc4)C3)CC2(C)C)cc1` (stereo not given), 12.3%. Next, `Cc1ccccc1C(=O)N1CCOC2(CNCCOC2)C1` (stereo not given): -16.5%; `COc1ccc(-c2cc(C3CCCCCN3S(=O)(=O)N(C)C)on2)cc1` (stereo not given): 2.24%; `Cn1ccnc1CN1CCCN(C(=O)c2ccc3cc[nH]c3c2)CC1`: -6.44%. In the case of `Cc1ccccc1C1(C(=O)NCCN2CCC(C)CC2)CCOCC1`, the cytotoxicity at 10 µM was determined as 3.57%.

With `Cc1nc(C2CCCN2CC(=O)NCCOc2ccc(F)cc2)no1` (stereo not given), the cytotoxicity at 10 µM is -9.63%. Regarding `N#Cc1ccc(S(=O)(=O)NC(=O)C2CC2)c(C(F)(F)F)c1`, the cytotoxicity at 10 µM is -11.1%. Next, `CC(C)n1cc(CN2CCCN(C(=O)c3cc(Cl)c[nH]3)CC2)cn1`: -10.9%. To `CCOc1ccc(Cl)cc1C1CCCCN1` (stereo not given) belongs 9.15%; to `CS(=O)(=O)N1CC[C@H]2O[C@H](C(=O)NCCc3ccccn3)CC[C@H]21`, 8.5%; to `O=C(c1cccc(Cl)c1)N1CCCn2c(CN3CCCCC3)nnc2C1`, 4.01%. To `CC(C)(C)C(=O)N1C[C@H](c2ccsc2)[C@H]2CN(Cc3cccs3)CC[C@H]21` belongs 12.7%; to `O=C(CC1CC1)N1CCO[C@H]2[C@H](OCCCn3cccn3)CC[C@@H]21`, 6.23%; to `Cc1ccc(CN2CC3(CCN(C(=O)c4cscn4)C3)C2)o1`, 5.28%. For the compound `CN(C)CCN1CCOCC2(CCCN(C(=O)c3ccccn3)C2)C1` (stereo not given), the cytotoxicity at 10 µM stood at 6.67%. For the compound `CC(C)COCC1CN(Cc2ccc3c(c2)OCO3)Cc2ncn(C)c21` (stereo not given), the cytotoxicity at 10 µM is -10.7%. Take `Cc1ccc(CN2CCCn3nnc(COCCN(C)C)c3C2)s1`: the cytotoxicity at 10 µM is -114%.

Turning to `O=C(NC[C@]12COC[C@H]1CN(Cc1ccco1)C2)c1ccccc1`, the cytotoxicity at 10 µM was -2.53%.

For `CN(C)CCOCc1cncc2c1CCN(C(=O)C1CCOCC1)C2`, the cytotoxicity at 10 µM is -1.87%. To `CN(Cc1cccnc1)C[C@H]1OC[C@@H]2CCN(C(=O)C3CC3)C[C@@H]21` belongs -117%. To `c1cncc(COCc2cncc3c2CCN(Cc2ccoc2)C3)c1` belongs -109%.
